Source: ChEMBL document CHEMBL1125750, “Dual antagonists of platelet activating factor and histamine. Identification of structural requirements for dual activity of N-Acyl-4-(5,6-dihydro-11H-benzo [5,6]cyclohepta-[1,2-b]pyridin-11-ylidene)piperidines” (J Med Chem, 1991)

Legend:
Histamine H1 receptor = Histamine H1 receptor (Rattus norvegicus, UniProt P31390); assay: Binding affinity to histamine H1 receptor in rat brain membranes was evaluated using [3H]-pyrilamine as radioligand; format: cell membranes
Chain of Histamine H1 receptor (P31390 whole entry): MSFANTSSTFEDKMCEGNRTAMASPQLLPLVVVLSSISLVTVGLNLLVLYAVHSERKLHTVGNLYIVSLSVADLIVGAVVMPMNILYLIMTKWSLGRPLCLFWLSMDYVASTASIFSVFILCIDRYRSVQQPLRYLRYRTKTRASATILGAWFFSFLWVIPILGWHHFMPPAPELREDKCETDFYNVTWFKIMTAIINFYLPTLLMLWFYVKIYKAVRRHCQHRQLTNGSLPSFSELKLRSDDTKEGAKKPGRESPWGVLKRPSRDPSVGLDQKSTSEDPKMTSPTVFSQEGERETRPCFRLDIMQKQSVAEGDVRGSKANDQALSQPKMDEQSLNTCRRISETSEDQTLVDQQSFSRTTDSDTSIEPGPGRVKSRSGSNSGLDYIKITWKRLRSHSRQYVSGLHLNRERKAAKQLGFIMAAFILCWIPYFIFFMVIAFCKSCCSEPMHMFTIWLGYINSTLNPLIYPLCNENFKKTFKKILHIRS

Cavia porcellus [1] = assay: Compound tested for inhibition of guinea pig bronchospasm at a peroral dose of 10 mg/Kg and after 2 hr followed by iv challenge with 0.4 ug/Kg of PAF; format: functional, Bronchiole
Cavia porcellus [2] = assay: Compound tested for its %inhibition of guinea pig bronchospasm at a peroral dose of 10 mg/Kg and after 2 hr followed by iv challenge with 10 ug/Kg of histamine
Cavia porcellus [3] = assay: as above; remark: listed apart in the source
Cavia porcellus [4] = assay: Compound tested for its %inhibition of guinea pig bronchospasm at a peroral dose of 3 mg/Kg and after 2 hr followed by iv challenge with 0.4 ug/Kg of histamine
[5] = %inhibition of guinea pig bronchospasm at a peroral dose of 10 mg/kg and after 2 hr followed by iv challenge with 0.4 micro g/kg of PAF; format: functional; conditions: Cavia porcellus, Bronchiole, route oral
How it was run: (§1)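 Compound given orally 2 h before an iv PAF challenge at 0.4 µg/kg. Values are reported as mean ± standard error of the mean unless noted otherwise, with N animals per determination.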

Cavia porcellus [6] = assay: Compound tested for its %inhibition of guinea pig bronchospasm at a peroral dose of 10 mg/kg and after 2 hr followed by iv challenge with 0.4 micro g/kg of histamine.; format: functional; conditions: Bronchiole, route oral
Cavia porcellus [7] = assay: Compound tested for its %inhibition of guinea pig bronchospasm at a peroral dose of 10 mg/kg and after 2 hr followed by iv challenge with 0.4 micro g/kg of PAF.; format: functional; conditions: Bronchiole, route oral; how it was run: as §1

Row | SMILES | Ki (Histamine H1 receptor) | also measured
1 | CCC(=O)N1CCC(=C2c3ccc(Cl)cc3CCc3cccnc32)CC1 | 48 nM | 
2 | CC(=O)N(C)CC/C=C1\c2ccc(Cl)cc2CCc2cccnc21 | 290 nM | 
3 | COc1ccc2c(c1)CCc1cccnc1C2=C1CCN(C(C)=O)CC1 | 1600 nM | 
4 | CC(=O)N1CCC(=C2c3cc(Cl)c(Cl)cc3CCc3cccnc32)CC1 | 3100 nM | 
5 | CC(=O)N1CCC(=C2c3ccccc3CCc3cccnc32)CC1 | 2000 nM | Inhibition (Cavia porcellus [1]): 44%; Inhibition (Cavia porcellus [2]): 96%
6 | CC(=O)N1CCC(=C(c2ccc(Cl)cc2)c2ccccn2)CC1 | > 6300 nM | 
7 | O=C(c1ccccc1)N1CCC(=C2c3ccc(Cl)cc3CCc3cccnc32)CC1 | 190 nM | 
8 | CC(=O)N(C)CC/C=C1/c2ccc(Cl)cc2CCc2cccnc21 | 850 nM | 
9 | CC(=O)N1CCC(=C2c3ccc(Br)cc3CCc3cccnc32)CC1 |  | Inhibition (Cavia porcellus [3]): 99%
10 | CC(=O)N1CCC(=C2c3ccc(C)cc3CCc3cccnc32)CC1 | 190 nM | 
11 | CC(=O)N1CCC(=C2c3cc(F)ccc3CCc3cccnc32)CC1 | 2900 nM | 
12 | O=CN1CCC(=C2c3ccc(Cl)cc3CCc3cccnc32)CC1 | 21 nM | 
13 | CCCC(=O)N1CCC(=C2c3ccc(Cl)cc3CCc3cccnc32)CC1 | 51 nM | 
14 | CC(=O)N1CCC(=C2c3cc(Cl)ccc3CCc3cccnc32)CC1 | 1500 nM | 
15 | CC(=O)N1CCC(=C2c3ccccc3CCc3ccccc32)CC1 | 5000 nM | 
16 | CC(=O)C1CCC(=C2c3ccc(Cl)cc3CCc3cccnc32)CC1 (stereo not given) | 1200 nM | 
17 | CC(C)(C)C(=O)N1CCC(=C2c3ccc(Cl)cc3CCc3cccnc32)CC1 | 81 nM | 
18 | CC(=O)N1CCC(=C2c3cc(F)c(F)cc3CCc3cccnc32)CC1 | 10000 nM | Inhibition (Cavia porcellus [2]): 0%
19 | CC(=O)N1CCC(=C2c3ccc(F)cc3CCc3cccnc32)CC1 | 720 nM | Inhibition (Cavia porcellus [4]): 79%
20 | CC(=O)N1CCC(=C2c3ccc(O)cc3CCc3cccnc32)CC1 | > 6300 nM | 
21 | Cc1nnc2n1-c1sc(CCC(=O)N3CCOCC3)cc1C(c1ccccc1Cl)=NC2 [APAFANT] |  | inhibition in vivo at 10 mg/kg [5]: 99%; inhibition in vivo at 10 mg/kg (Cavia porcellus [6]): 7%; inhibition in vivo at 10 mg/kg (Cavia porcellus [7]): 60%
22 | CN1CCC(=C2c3ccccc3CCc3cccnc32)CC1 [AZATADINE] | 3.9 nM | 
23 | CC(=O)N1CCC(=C2c3ccc(Cl)cc3CCc3cccnc32)CC1 [SCH-37370] | 320 nM | Inhibition (Cavia porcellus [3]): 99%
